From ChEMBL document CHEMBL4715736, “Identification of anticancer agents based on the thieno[2,3-b]pyridine and 1H-pyrazole molecular scaffolds” (2016)

These compounds were tested on SNB-19 (assay: Growth inhibition of human SNB-19 cells assessed as cell growth at 10 uM incubated for 48 hrs by sulforhodamine B assay relative to control). Details: read-out: Activity.
Assay type: functional
Procedure, shortened: (§1)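 Run by the NCI Developmental Therapeutics Program as part of its 60-line human tumour panel. Each compound tested at a single 10 µM dose. Growth expressed as % relative to untreated control cells (100%).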

In order of rising growth at 10 µM:
1. CC(=O)c1cccc(NC(=O)c2sc3nc4c(cc3c2N)C(=O)CCC4)c1  99.5%
2. CC(C)N1CCc2nc3sc(C(=O)Nc4ccccc4)c(N)c3cc2C1  105%

What follows are compounds tested on OVCAR-8 (assay: Growth inhibition of human OVCAR-8 cells assessed as cell growth at 10 uM incubated for 48 hrs by sulforhodamine B assay relative to control). Details: read-out: Activity.
Assay type: functional
Procedure, shortened: as §1

In order of rising growth at 10 µM:
1. CC(C)N1CCc2nc3sc(C(=O)Nc4ccccc4)c(N)c3cc2C1  95.9%
2. CC(=O)c1cccc(NC(=O)c2sc3nc4c(cc3c2N)C(=O)CCC4)c1  101%

The compounds below were run on OVCAR-4 (assay: Growth inhibition of human OVCAR-4 cells assessed as cell growth at 10 uM incubated for 48 hrs by sulforhodamine B assay relative to control). Details: read-out: Activity.
Assay type: functional
Procedure, shortened: as §1

In order of rising growth at 10 µM:
1. CC(=O)c1cccc(NC(=O)c2sc3nc4c(cc3c2N)C(=O)CCC4)c1  88.1%
2. CC(C)N1CCc2nc3sc(C(=O)Nc4ccccc4)c(N)c3cc2C1  105%

What follows are compounds tested on SF-268 (assay: Growth inhibition of human SF-268 cells assessed as cell growth at 10 uM incubated for 48 hrs by sulforhodamine B assay relative to control). Details: read-out: Activity.
Assay type: functional
Procedure, shortened: as §1

In order of falling growth at 10 µM:
1. CC(C)N1CCc2nc3sc(C(=O)Nc4ccccc4)c(N)c3cc2C1  113%
2. CC(=O)c1cccc(NC(=O)c2sc3nc4c(cc3c2N)C(=O)CCC4)c1  110%

The compounds below were run on T47D (assay: Growth inhibition of human T47D cells assessed as cell growth at 10 uM incubated for 48 hrs by sulforhodamine B assay relative to control). Details: read-out: Activity.
Assay type: functional
Procedure, shortened: as §1

In order of rising growth at 10 µM:
1. CC(C)N1CCc2nc3sc(C(=O)Nc4ccccc4)c(N)c3cc2C1  91.7%
2. CC(=O)c1cccc(NC(=O)c2sc3nc4c(cc3c2N)C(=O)CCC4)c1  93.8%

Each compound was assayed on DU-145 (assay: Growth inhibition of human DU-145 cells assessed as cell growth at 10 uM incubated for 48 hrs by sulforhodamine B assay relative to control). Details: read-out: Activity.
Assay type: functional
Procedure, shortened: (§2)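 NCI Developmental Therapeutics Program NCI60 panel. Compounds that were active in the 10 µM one-dose screen went on to dose–response testing. Growth at each concentration is expressed relative to untreated control (100%). GI50 (concentration giving 50% of maximal inhibition of proliferation) and TGI (concentration giving total growth inhibition) were derived from the curves.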

In order of falling growth at 10 µM:
1. CC(C)N1CCc2nc3sc(C(=O)Nc4ccccc4)c(N)c3cc2C1  110%
2. CC(=O)c1cccc(NC(=O)c2sc3nc4c(cc3c2N)C(=O)CCC4)c1  108%

What follows are compounds tested on COLO 205 (assay: Growth inhibition of human COLO 205 cells assessed as cell growth at 10 uM incubated for 48 hrs by sulforhodamine B assay relative to control). Details: read-out: Activity.
Assay type: functional
Procedure, shortened: as §2

In order of rising growth at 10 µM:
1. CC(=O)c1cccc(NC(=O)c2sc3nc4c(cc3c2N)C(=O)CCC4)c1  100%
2. CC(C)N1CCc2nc3sc(C(=O)Nc4ccccc4)c(N)c3cc2C1  102%

Each compound was assayed on LOX IMVI (assay: Growth inhibition of human LOX IMVI cells assessed as cell growth at 10 uM incubated for 48 hrs by sulforhodamine B assay relative to control). Details: read-out: Activity.
Assay type: functional
Procedure, shortened: (§3)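 Submitted to the NCI Developmental Therapeutics Program for the NCI60 human tumour cell line panel. First screen at a single 10 µM concentration. Read-out is growth relative to untreated control cells set at 100%.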

In order of falling growth at 10 µM:
1. CC(=O)c1cccc(NC(=O)c2sc3nc4c(cc3c2N)C(=O)CCC4)c1  106%
2. CC(C)N1CCc2nc3sc(C(=O)Nc4ccccc4)c(N)c3cc2C1  102%

What follows are compounds tested on TK-10 (assay: Growth inhibition of human TK-10 cells assessed as cell growth at 10 uM incubated for 48 hrs by sulforhodamine B assay relative to control). Details: read-out: Activity.
Assay type: functional
Procedure, shortened: as §1

In order of rising growth at 10 µM:
1. CC(=O)c1cccc(NC(=O)c2sc3nc4c(cc3c2N)C(=O)CCC4)c1  89.3%
2. CC(C)N1CCc2nc3sc(C(=O)Nc4ccccc4)c(N)c3cc2C1  127%

These compounds were tested on SK-OV-3 (assay: Growth inhibition of human SK-OV-3 cells assessed as cell growth at 10 uM incubated for 48 hrs by sulforhodamine B assay relative to control). Details: read-out: Activity.
Assay type: functional
Procedure, shortened: as §1

In order of falling growth at 10 µM:
1. CC(C)N1CCc2nc3sc(C(=O)Nc4ccccc4)c(N)c3cc2C1  113%
2. CC(=O)c1cccc(NC(=O)c2sc3nc4c(cc3c2N)C(=O)CCC4)c1  102%

These compounds were tested on HT-29 (assay: Growth inhibition of human HT-29 cells assessed as cell growth at 10 uM incubated for 48 hrs by sulforhodamine B assay relative to control). Details: read-out: Activity.
Assay type: functional
Procedure, shortened: as §3

In order of falling growth at 10 µM:
1. CC(C)N1CCc2nc3sc(C(=O)Nc4ccccc4)c(N)c3cc2C1  103%
2. CC(=O)c1cccc(NC(=O)c2sc3nc4c(cc3c2N)C(=O)CCC4)c1  96.9%

Each compound was assayed on SW-620 (assay: Growth inhibition of human SW-620 cells assessed as cell growth at 10 uM incubated for 48 hrs by sulforhodamine B assay relative to control). Details: read-out: Activity.
Assay type: functional
Procedure, shortened: as §1

In order of falling growth at 10 µM:
1. CC(=O)c1cccc(NC(=O)c2sc3nc4c(cc3c2N)C(=O)CCC4)c1  98.4%
2. CC(C)N1CCc2nc3sc(C(=O)Nc4ccccc4)c(N)c3cc2C1  96.4%

Each compound was assayed on MDA-MB-231 (assay: Growth inhibition of human MDA-MB-231 cells assessed as cell growth at 10 uM incubated for 48 hrs by sulforhodamine B assay relative to control). Details: read-out: Activity.
Assay type: functional
Procedure, shortened: as §3

In order of rising growth at 10 µM:
1. CC(C)N1CCc2nc3sc(C(=O)Nc4ccccc4)c(N)c3cc2C1  95.2%
2. CC(=O)c1cccc(NC(=O)c2sc3nc4c(cc3c2N)C(=O)CCC4)c1  100%

Each compound was assayed on HCC 2998 (assay: Growth inhibition of human HCC 2998 cells assessed as cell growth at 10 uM incubated for 48 hrs by sulforhodamine B assay relative to control). Details: read-out: Activity.
Assay type: functional
Procedure, shortened: as §2

In order of rising growth at 10 µM:
1. CC(=O)c1cccc(NC(=O)c2sc3nc4c(cc3c2N)C(=O)CCC4)c1  97.7%
2. CC(C)N1CCc2nc3sc(C(=O)Nc4ccccc4)c(N)c3cc2C1  110%

These compounds were tested on 786-0 (assay: Growth inhibition of human 786-0 cells assessed as cell growth at 10 uM incubated for 48 hrs by sulforhodamine B assay relative to control). Details: read-out: Activity.
Assay type: functional
Procedure, shortened: as §2

In order of rising growth at 10 µM:
1. CC(=O)c1cccc(NC(=O)c2sc3nc4c(cc3c2N)C(=O)CCC4)c1  97%
2. CC(C)N1CCc2nc3sc(C(=O)Nc4ccccc4)c(N)c3cc2C1  108%

What follows are compounds tested on MCF7 (assay: Growth inhibition of human MCF7 cells assessed as cell growth at 10 uM incubated for 48 hrs by sulforhodamine B assay relative to control). Details: read-out: Activity.
Assay type: functional
Procedure, shortened: as §3

In order of falling growth at 10 µM:
1. CC(C)N1CCc2nc3sc(C(=O)Nc4ccccc4)c(N)c3cc2C1  94.7%
2. CC(=O)c1cccc(NC(=O)c2sc3nc4c(cc3c2N)C(=O)CCC4)c1  84.4%

The compounds below were run on RPMI-8226 (assay: Growth inhibition of human RPMI-8226 cells assessed as cell growth at 10 uM incubated for 48 hrs by sulforhodamine B assay relative to control). Details: read-out: Activity.
Assay type: functional
Procedure, shortened: as §1

In order of rising growth at 10 µM:
1. CC(=O)c1cccc(NC(=O)c2sc3nc4c(cc3c2N)C(=O)CCC4)c1  92.7%
2. CC(C)N1CCc2nc3sc(C(=O)Nc4ccccc4)c(N)c3cc2C1  98.2%

What follows are compounds tested on SK-MEL-2 (assay: Growth inhibition of human SK-MEL-2 cells assessed as cell growth at 10 uM incubated for 48 hrs by sulforhodamine B assay relative to control). Details: read-out: Activity.
Assay type: functional
Procedure, shortened: as §1

In order of rising growth at 10 µM:
1. CC(=O)c1cccc(NC(=O)c2sc3nc4c(cc3c2N)C(=O)CCC4)c1  103%
2. CC(C)N1CCc2nc3sc(C(=O)Nc4ccccc4)c(N)c3cc2C1  114%

These compounds were tested on NCI-H522 (assay: Growth inhibition of human NCI-H522 cells assessed as cell growth at 10 uM incubated for 48 hrs by sulforhodamine B assay relative to control). Details: read-out: Activity.
Assay type: functional
Procedure, shortened: as §3

In order of rising growth at 10 µM:
1. CC(=O)c1cccc(NC(=O)c2sc3nc4c(cc3c2N)C(=O)CCC4)c1  87.1%
2. CC(C)N1CCc2nc3sc(C(=O)Nc4ccccc4)c(N)c3cc2C1  104%

These compounds were tested on BT-549 (assay: Growth inhibition of human BT-549 cells assessed as cell growth at 10 uM incubated for 48 hrs by sulforhodamine B assay relative to control). Details: read-out: Activity.
Assay type: functional
Procedure, shortened: (§4)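 NCI Developmental Therapeutics Program NCI60 human tumour cell line panel, one-dose primary screen with every compound at 10 µM. Growth is expressed as % of untreated control cells (100%).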

In order of rising growth at 10 µM:
1. CC(=O)c1cccc(NC(=O)c2sc3nc4c(cc3c2N)C(=O)CCC4)c1  93.7%
2. CC(C)N1CCc2nc3sc(C(=O)Nc4ccccc4)c(N)c3cc2C1  106%

The compounds below were run on NCI-H23 (assay: Growth inhibition of human NCI-H23 cells assessed as cell growth at 10 uM incubated for 48 hrs by sulforhodamine B assay relative to control). Details: read-out: Activity.
Assay type: functional
Procedure, shortened: as §3

In order of falling growth at 10 µM:
1. CC(=O)c1cccc(NC(=O)c2sc3nc4c(cc3c2N)C(=O)CCC4)c1  98.8%
2. CC(C)N1CCc2nc3sc(C(=O)Nc4ccccc4)c(N)c3cc2C1  97.9%

These compounds were tested on K562 (assay: Growth inhibition of human K562 cells assessed as cell growth at 10 uM incubated for 48 hrs by sulforhodamine B assay relative to control). Details: read-out: Activity.
Assay type: functional
Procedure, shortened: as §3

In order of falling growth at 10 µM:
1. CC(C)N1CCc2nc3sc(C(=O)Nc4ccccc4)c(N)c3cc2C1  97.8%
2. CC(=O)c1cccc(NC(=O)c2sc3nc4c(cc3c2N)C(=O)CCC4)c1  79.8%

What follows are compounds tested on ACHN (assay: Growth inhibition of human ACHN cells assessed as cell growth at 10 uM incubated for 48 hrs by sulforhodamine B assay relative to control). Details: read-out: Activity.
Assay type: functional
Procedure, shortened: as §4

In order of falling growth at 10 µM:
1. CC(=O)c1cccc(NC(=O)c2sc3nc4c(cc3c2N)C(=O)CCC4)c1  103%
2. CC(C)N1CCc2nc3sc(C(=O)Nc4ccccc4)c(N)c3cc2C1  100%

The compounds below were run on SR (assay: Growth inhibition of human SR cells assessed as cell growth at 10 uM incubated for 48 hrs by sulforhodamine B assay relative to control). Details: read-out: Activity.
Assay type: functional
Procedure, shortened: as §1

In order of falling growth at 10 µM:
1. CC(=O)c1cccc(NC(=O)c2sc3nc4c(cc3c2N)C(=O)CCC4)c1  91.1%
2. CC(C)N1CCc2nc3sc(C(=O)Nc4ccccc4)c(N)c3cc2C1  86.6%
